According to article PMC7413308 (ARKIVOC : free online journal of organic chemistry, 2018):
“Also recorded” adds a separate entry of the source. Read-outs that look alike come from different tables or passages of the source.

Assays:
rhesus monkeys = settings: cited from earlier work
rats [1] = settings: cited from earlier work
mice [2] = assay: Rotarod assay, i.p. dosing; format: in vivo; settings: 100 mg/kg i.p., 30 minutes prior to testing, 6 rpm, n=8
In short: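 Mice (n=8) were given the test compound at 100 mg/kg ip 30 minutes before being placed on a rod rotating at 6 rpm for a 1-minute trial. Any mouse that fell 3 times during the trial was scored as toxic (ataxic or sedated).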

[3] = MAM model of schizophrenia; cited from earlier work
mice [4] = settings: cited from earlier work
[5] = In vitro liver microsomal stability; format: in vitro ADME, human; settings: 4 μM compound, 37 °C, 30 minutes
[6] = In vitro liver microsomal stability; format: in vitro ADME, rat; settings: 4 μM compound, 37 °C, 30 minutes
mice [7] = assay: 6 Hz electroshock seizure assay; format: in vivo
In short: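 Mice received the test compound i.p. at 100 or 150 mg/kg, depending on the compound. At various time points after dosing, a 6 Hz electroshock lasting 3 seconds was delivered through a corneal electrode. Each animal was then observed for convulsions and scored as protected or not.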

rats [8] = assay: Prepulse inhibition; format: in vivo; settings: 30 mg/kg, IP, one hour before testing, PCP·HCl 1.5 mg/kg SC ten minutes prior to testing
In short: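 Rats received the test compound at 30 mg/kg ip one hour before testing, then PCP·HCl (1.5 mg/kg, sc) ten minutes before testing to disrupt PPI. Startle to an auditory stimulus was measured with a non-startling auditory prepulse at 5, 10 and 15 decibels. Results were expressed as mean (+SEM) percent prepulse inhibition and compared with PCP-treated controls given 0 mg/kg drug.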

[9] = In vitro liver microsomal stability; format: in vitro ADME, dog; settings: 4 μM compound, 37 °C, 30 minutes
[10] = In vitro liver microsomal stability; format: in vitro ADME, mouse; settings: 4 μM compound, 37 °C, 30 minutes
[11] = In vitro microsomal stability of analogs; format: in vitro ADME, mouse; settings: for remaining at 2 h: after 2 hr
[12] = In vitro microsomal stability of analogs; format: in vitro ADME, human; settings: for remaining at 2 h: after 2 hr
[13] = cited from earlier work
mice [14] = assay: Sensorimotor coordination on rotating rod after oral gavage; format: in vivo; settings: oral gavage 40 mg/kg, rotating rod max 3 minutes, three time-points
HEPG2 (liver) cell line = assay: In vitro cytotoxicity, cell viability; format: cell-based; settings: 48 h incubation, Cell-Titer Glo cell viability
[15] = cited from earlier work; remark: listed apart in the source
[16] = system: HEK293 (kidney) cell line; assay: In vitro cytotoxicity, cell viability; format: cell-based; settings: 48 h incubation, Cell-Titer Glo cell viability
[17] = poly (I:C) animal model of schizophrenia; cited from earlier work
mice, rats and primates = settings: cited from earlier work
Procognitive assay = format: in vivo; settings: data only preliminary
[18] = footnote d: assessed at 1-hour incubation time
[19] = footnote b: compound not detected after 20 minutes
[20] = mouse, liver microsomes, Microsomal stability (MLM) % remaining
[21] = human, liver microsomes, Microsomal stability (HLM) % remaining

Structure (SMILES)	Anxiolytic effect (rhesus monkeys)	Anxiolytic effect (rats [1])	Ataxia in rotarod assay (mice [2])	Liver microsomal stability (%-remaining) HLM [5]	Liver microsomal stability (%-remaining) RLM [6]	Reversal of PCP-induced PPI deficit (rats [8])	Liver microsomal stability (%-remaining) DLM [9]	Liver microsomal stability (%-remaining) MLM [10]	half-life ([11]; mouse, liver microsomes)	half-life ([12]; human, liver microsomes)	Effect on sensorimotor coordination (motor impairment, sedation/ataxia) (mice [14])	HEPG2 LD50 (HEPG2 (liver) cell line)	HEK293 LD50 [16]	remaining at 2 h [11, 20]	remaining at 2 h [12, 21]	also measured
C#Cc1ccc2c(c1)C(c1ccccc1F)=N[C@H](C)c1c(C(=O)OCC)ncn1-2 [compound 1]	only a minimal anxiolytic effect	only a minimal anxiolytic effect	neither 1 nor 2 produced significant ataxia	100%	5.4%	failed to reach a significant effect; also recorded: not 1 reversed the PPI deficits	90.3%	59.1%								Effect on amphetamine-induced hyperactivity of the dopamine system [3]: successfully alleviate the hyperactivity of the dopamine system induced by amphetamine; Anxiolytic and antidepressant effects after UCMS (mice [4]; female mice): exhibited anxiolytic and antidepressant effects; Anxiolytic and antidepressant effects after UCMS (mice [4]; male mice): very weak or none at all; Liver microsomal stability (%-remaining) HLM ([5]; listed as SH-053-2'F-R-CH3 (1)): 100.0%; Protection from 6 Hz electroshock-induced seizures (mice [7]; i.p. 150 mg/kg, various time points, 150 mg/kg): not effective at any time; also recorded: not able to protect mice from electroshock-induced seizures
C#Cc1ccc2c(c1)C(c1ccccc1F)=N[C@@H](C)c1c(C(=O)N(C)C)ncn1-2 [8f, (S)-8-Ethynyl-6-(2-fluorophenyl)-N,N,4-trimethyl-4H-benzo[f]imidazo[1,5-a][1,4]diazepine-3-carboxamide]									0.4 ± 0.0333 h	0.983 ± 0.0833 h	only minor impairment	>400 µM	>400 µM			remaining at 1 h ([11]; mouse, liver microsomes, Microsomal stability (MLM) % remaining, footnote d: assessed at 1-hour incubation time): 19 ± 0.9%; remaining at 1 h ([12]; human, liver microsomes, Microsomal stability (HLM) % remaining, footnote d: assessed at 1-hour incubation time): 41 ± 0.9%; Activity in antidepressant assay (forced swim test) [13]: active; Activity in procognitive assay [15]: procognitive (A++ and C++)
C#Cc1ccc2c(c1)C(c1ccccc1F)=N[C@@H](C)c1c(C(=O)OCC)ncn1-2 [compound 2]	exerted anxiolytic effects	exerted anxiolytic effects	neither 1 nor 2 produced significant ataxia	3%	6.0%	reversed PCP-induced prepulse inhibition (PPI) of acoustic startle; also recorded: significantly reversed the PPI deficit; also recorded: reversed the PPI deficits induced by PCP	90.7%	66.5%				73.5 ± 14.4 µM	28.0 ± 4.1 µM			Effect on amphetamine-induced hyperactivity [17]: successfully mitigated the amphetamine-induced hyperactivity; Microsomal stability (MLM) % remaining [11, 18]: 78.0 ± 0.2^d %; Microsomal stability (MLM) Half-life [11, 18]: 155 ± 9^d min; Microsomal stability (HLM) % remaining [12, 19]: < 5.0^b %; Microsomal stability (HLM) Half-life [12, 19]: < 5^b min; Liver microsomal stability (%-remaining) HLM ([5]; listed as SH-053-2'F-S-CH3 (2)): 2.3%; Protection from 6 Hz electroshock-induced seizures (mice [7]; i.p. 100 mg/kg, time points 1/4, 1/2, 1, 2, and 4 hours, 100 mg/kg): able to protect some subjects; Toxicity in pharmacological assays (mice, rats and primates): not toxic
C#Cc1ccc2c(c1)C(c1ccccc1F)=N[C@@H](C)c1c(-c3nc(C(C)C)no3)ncn1-2 [9c, (S)-5-(8-Ethynyl-6-(2-fluorophenyl)-4-methyl-4H-benzo[f]imidazo[1,5-a][1,4]diazepin-3-yl)-3-isopropyl-1,2,4-oxadiazole]									8.33 ± 1.82 h	43.1 ± 32 h	exhibited no sensorimotor impairment	21.7 ± 1.8 µM	32.5 ± 7.6 µM	79 ± 0.5%	91 ± 0.3%	
C#Cc1ccc2c(c1)C(c1ccccc1F)=N[C@@H](C)c1c(-c3nc(C)no3)ncn1-2 [9a, (S)-5-(8-Ethynyl-6-(2-fluorophenyl)-4-methyl-4H-benzo[f]imidazo[1,5-a][1,4]diazepin-3-yl)-3-methyl-1,2,4-oxadiazole]											did not exhibit motor impairments		69.3 ± 2.3 µM	81 ± 0.4%	86 ± 0.3%	Procognitive effects in the Y-maze paradigm (Procognitive assay): procognitive effects (C+)
